Screening results as filed in PubChem BioAssay.
HTR5A ag ctr – HTR5A agonism, opioid heterodimer counter-screen | actives 0.61% (n = 340,000) | HTR5A agonist assay, luminescence, cell-based | AID 504692 | activation, % at 9.3 µM | P47898; in the data active = activation mostly above about 9.5%, no sharp cut-off; inactive = mostly below about 7.6%;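 note: 0% = cells with vehicle only and 100% = reference agonist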
Hep lipid drop – modulators of hepatic lipid droplet formation; AML12 mouse hepatocytes, oleate lipid droplets, BODIPY imaging; inhibition, % at 6.5 µM; actives 0.4% (n = 240,000); AID 1656;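 active = lipid droplet intensity inhibited by at least 50%, with more than 500 cells counted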
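System: AML12 hepatocytes (mouse). Probe or stimulus: oleic acid at 100 µM to induce lipid droplet formation. Times: overnight treatment with compound plus oleate. Detection: Image-based BODIPY and DAPI two-channel analysis. Evaluation: percent inhibition of filter-corrected integrated lipid droplet intensity per well.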
MOR-DOR ag – OPRM1-OPRD1 heterodimerization agonism. actives 0.3% (n = 340,000). cells, luminescence. activation, % at 9.3 µM;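 note: 0% = vehicle-treated cells and 100% = reference agonist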
Target sequence (P35372 whole entry, looked up): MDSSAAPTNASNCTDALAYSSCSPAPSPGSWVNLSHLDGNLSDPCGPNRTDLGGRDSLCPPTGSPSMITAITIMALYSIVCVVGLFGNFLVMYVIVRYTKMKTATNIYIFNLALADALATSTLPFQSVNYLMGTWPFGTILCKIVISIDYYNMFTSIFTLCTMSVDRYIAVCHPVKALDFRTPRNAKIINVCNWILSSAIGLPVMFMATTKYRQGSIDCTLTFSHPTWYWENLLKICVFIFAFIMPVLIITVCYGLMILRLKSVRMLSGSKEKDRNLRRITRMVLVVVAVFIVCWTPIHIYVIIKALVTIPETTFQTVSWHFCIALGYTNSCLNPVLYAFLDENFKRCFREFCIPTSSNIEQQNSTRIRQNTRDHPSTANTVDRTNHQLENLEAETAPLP
Target sequence (P41143 whole entry, looked up): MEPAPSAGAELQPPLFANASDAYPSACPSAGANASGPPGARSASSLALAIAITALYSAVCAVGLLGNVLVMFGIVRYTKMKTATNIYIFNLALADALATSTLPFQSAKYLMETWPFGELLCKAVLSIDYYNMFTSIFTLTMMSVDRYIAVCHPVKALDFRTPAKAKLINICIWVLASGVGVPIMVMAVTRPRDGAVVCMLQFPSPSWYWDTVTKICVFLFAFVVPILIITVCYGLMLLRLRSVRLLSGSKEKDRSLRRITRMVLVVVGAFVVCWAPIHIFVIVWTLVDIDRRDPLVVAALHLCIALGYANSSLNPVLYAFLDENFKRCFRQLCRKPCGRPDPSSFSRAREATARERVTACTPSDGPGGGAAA
OPRM1-OPRD1 inv – inverse agonist of human OPRM1-OPRD1 heterodimerization | cell-based MOR-DOR heterodimer luminescence, inverse agonism | P35372+P41143 | inhibition, % at 9.3 µM | actives 0.21% (n = 340,000); in the data active = inhibition above about 22%, passing the limit was not always enough;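 note: 0% = cells with DMSO and 100% = wells without cells with DMSO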
HTR5A inv ctr – counter-screen for OPRM1-OPRD1 inverse agonists: human HTR5A inverse agonism; actives 0.083% (n = 340,000); HTR5A cell line, luminescence; AID 504634; P47898; inhibition, % at 9.3 µM; in the data active = inhibition mostly above about 23%, no sharp cut-off; inactive = mostly below about 18%;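 note: 0% = cells with DMSO and 100% = no-cell wells with DMSO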
MOR-DOR ag conf – OPRM1-OPRD1 heterodimer agonism, confirmation. shares compounds with MOR-DOR ag. cells, MOR-DOR heterodimerization, luminescence complementation. activation, % at 9.3 µM. actives 45% (n = 830);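 note: 0% = vehicle-treated cells and 100% = reference agonist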
HTR5A ag ctr2 – activates human HTR5A in OPRM1-OPRD1 agonist counter-screen; activation, % at 9.3 µM; actives 8% (n = 830); shares compounds with MOR-DOR ag; HTR5A agonist counterscreen, cell luminescence; in the data active = activation above about 17%;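 note: 0% = vehicle-treated cells and 100% = reference agonist response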
* hit, by the source's call; i = inactive; . = no result given. Shown are actives, neighbours in structure and some others; about 1.4% of the full set was active somewhere. Cut-off read from the data, not from the text of the source, unless noted: active = activation above about 18%; inactive = the rest.

SMILES	HTR5A ag ctr	Hep lipid drop	MOR-DOR ag	OPRM1-OPRD1 inv	HTR5A inv ctr	MOR-DOR ag conf	HTR5A ag ctr2
Cc1ccc(C(=O)OCC(=O)NN2C(=O)NC3(CCC(C)CC3)C2=O)cc1 (stereo not given)	-3	.	-2	13	8	.	.
c1ccc(C2[C@H]3CN(Cc4cccnc4)[C@H](c4ccccc4)C34CC2(c2cccnc2)C4)cc1 (stereo not given in full)	-5	8	80*	-434	-20	75*	-4
COc1ccccc1/C=C/C(=O)NCC(=O)N=Nc1c(O)[nH]c2ccccc12	-3	0	-1	6	11	.	.
CCC(C(=O)NCc1ccc(C)o1)n1nc(C)c2c(C)n(-c3ccccc3)nc2c1=O (stereo not given)	-1	24	-2	12	-15	.	.
O=C(CCNC(=O)C1CCN(S(=O)(=O)c2ccccc2)CC1)NCc1ccc(Cl)cc1	4	-2	-1	5	-15	.	.
COc1ccc(NC(=O)COC(=O)c2cc(OC)c(OC)cc2NC(=O)c2ccco2)cc1OC	-2	-2	23*	-115	10	12	5
COC(=O)c1cc2c(n1S(=O)(=O)c1ccc(C)cc1)C(=O)C(=O)c1[nH]cc(C(=O)OCc3ccccc3)c1-2	5	.	21*	-92	-19	73*	12
COC(=O)CSc1nnc(-c2sc3cc(OC)ccc3c2Cl)n1C	-3	-1	19*	-85	-10	1	3
Cc1cccn2cc(-c3ccc(NC(=O)Cc4ccccc4)cc3)nc12	17*	9	39*	-213	-73	6	11
CC1(c2nnc(Cc3ccccc3)o2)CC(c2cccc(Cl)c2)=NO1 (stereo not given)	4	6	-3	14	12	.	.
COc1cc(C(=O)NCC(c2cccs2)N(C)C)cc(Cl)c1OC(C)C (stereo not given)	-2	-5	48*	-244	4	4	-1
CC(=O)N1CCCC(N2CCN(c3cccc(C(F)(F)F)c3)CC2)C1 (stereo not given)	2	0	-2	8	-8	.	.
CN(C)c1ccc(C(CNC(=O)Cc2cccc3ccccc23)N(C)C)cc1 (stereo not given)	-4	17	39*	-209	-6	45*	1
Cc1csc(N2CCCC2=O)n1	-1	-2	-3	15	6	.	.
Cc1noc(C)c1COC(=O)[C@@H](NC(=O)c1ccccc1)C(C)C	-3	-2	3	-17	-16	.	.
Cc1cccc(CN2C(=O)N/C(=C/c3ccc(C)s3)C2=O)c1	2	-14	3	-19	-12	.	.
CN(C)C(CNC(=O)c1cccc(S(=O)(=O)Nc2ccc(SC(F)F)cc2)c1)c1ccccc1 (stereo not given)	-2	.	38*	-150	1	5	1
Cc1cc(C)cc(Oc2coc3cc(OC(=O)c4cccnc4)ccc3c2=O)c1	-4	-5	22*	-118	13	2	0
CCC1CN(C(=O)N2CCC(C(=O)Nc3ccccc3OC)CC2)c2ccccc2O1 (stereo not given)	0	-7	0	0	-7	.	.
COc1ccc2cc(C)c(SCC(=O)Nc3cc(C)on3)nc2c1	0	.	18*	-110	-1	10	4
CC(C)N(C(=O)CSc1nnc(CSc2ncccn2)n1C)C(C)C	0	3	-2	12	9	.	.
CC(C)(C)C1=CC=C(C(C)(C)C)C(=O)C1=O	.	-30	.	.	.	.	.
O=C(NNC(=O)c1ccccc1-c1ccccc1C(=O)O)c1ccccc1	-2	14	-1	7	5	.	.
CCc1nnc(NC(=O)CSc2ccc(-c3nc4ccccc4[nH]3)cn2)s1	-4	.	0	-1	11	.	.
CN(C)C(CNC(=S)Nc1ccc(Cl)cc1)c1cccnc1 (stereo not given)	0	-9	264*	i	3	-1	-1
SMILES	HTR5A ag ctr	Hep lipid drop	MOR-DOR ag	OPRM1-OPRD1 inv	HTR5A inv ctr	MOR-DOR ag conf	HTR5A ag ctr2
CC1CC(C)CN(C(=O)Cn2ncc3c([nH]c4ccccc43)c2=O)C1 (stereo not given)	-3	7	-1	5	11	.	.
COc1ccc(C(CNC(=O)Cc2ccc(-c3ccccc3)cc2)N(C)C)cc1 (stereo not given)	1	20	320*	i	-2	-3	-4
OCC[C@H]1C[C@@H](O)[C@H](O)[C@]2(Cc3ccccc3CO2)O1	1	.	-1	9	-4	.	.
COc1ccc(C(CNC(=O)c2cccc(S(=O)(=O)NCc3ccccc3)c2)N(C)C)cc1 (stereo not given)	-2	-4	20*	-104	12	15	0
Cc1ccc(-n2ncc3c(N4CCCC4)ncnc32)c(C)c1	0	-3	-3	13	-2	.	.
CN(C)C(CNC(=O)Nc1cccc(Cl)c1)c1cccnc1 (stereo not given)	5	0	202*	i	-4	4	-4
N#CCC(=O)N/N=C/c1cn(Cc2ccc(Cl)c(Cl)c2)c2ccccc12	6	-3	19*	-97	6	14	6
O=C(CSc1nncn1-c1ccccc1)NC1CCCCC1	1	12	2	-10	-4	.	.
CCOC(=O)C1(CCCc2ccccc2)CCN(Cc2cnn(C)c2)CC1	-3	1	98*	i	9	115*	-2
Cc1ccccc1Cn1c(O)c(N=NC(=S)Nc2ccccc2F)c2ccccc21	1	44	18*	-91	1	76*	3
Cc1cc(/C=C\c2ccc3cc(N(C)C)ccc3[n+]2C)c(C)n1-c1ccccc1	2	.	48*	-258	-7	4	0
O=C1CC(C2CCCO2)C(=O)N1c1ccc(Cl)c(Cl)c1 (stereo not given)	-1	3	0	-2	-15	.	.
Cc1ccccc1-c1nc(CN(Cc2c(C)nn(C)c2C)C2CC2)c(C)o1	2	-2	3	-18	-5	.	.
COc1cc(/C=N/n2cnnc2)ccc1Oc1nc(Cl)ncc1F	-3	-2	-1	5	9	.	.
O=C(C=P(c1ccccc1)(c1ccccc1)c1ccccc1)c1ccccc1-c1ccccc1C(=O)C=P(c1ccccc1)(c1ccccc1)c1ccccc1	2	.	55*	-242	-8	54*	-7
c1ccc(C(c2ccccn2)c2ccccn2)cc1	2	0	-2	9	-4	.	.
COC(=O)c1ccc(COC(=O)c2ccc(CS(=O)(=O)c3ccc(C)cc3)cc2)cc1	-2	8	2	-12	11	.	.
O=C(CSC1=NCCS1)N1CCN(c2ccc(Cl)cc2)CC1	-1	.	0	1	-5	.	.
COc1ccc(C(CNC(=O)/C=C/c2c(Cl)nc3ccccn23)N(C)C)cc1 (stereo not given)	-1	-6	63*	-298	2	66*	0
CCOc1ccc2c(C)nc(NC3=NC(C)(C)C=C(C)N3)nc2c1	-3	-43	170*	i	-2	2	1
c1ccc(Nc2nc(N3CCCCC3)nc(N3CCCCC3)n2)cc1	-1	9	0	-2	-8	.	.
C=CC[C@@H](CC(=O)N(CCO)Cc1ccccc1)C(=O)N[C@@H](COC(=O)[C@H](CC=C)CC(=O)OC(C)(C)C)Cc1c[nH]c2ccccc12	4	.	26*	-149	12	17	4
COc1cc(N2CCCC2)c(OC)cc1/C=C(/C#N)c1ccc(Br)cc1	-1	2	-4	18	6	.	.
